Laboratory results reported in ChEMBL document CHEMBL1143614, “Structure-activity relationships of the unique and potent agouti-related protein (AGRP)-melanocortin chimeric Tyr-c[beta-Asp-His-DPhe-Arg-Trp-Asn-Ala-Phe-Dpr]-Tyr-NH2 peptide template” (J Med Chem, 2005).
Where a SMILES comes first, the peptide text is derived from it. Bridges are numbered along the chain shown (N, C = ends).

How the values were obtained:
Melanocortin receptor 3 = Melanocortin receptor 3 (Mus musculus, UniProt P33033); test: Effective concentration for mouse Melanocortin-3 receptor
In short: (§1)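 HEK-293 cells stably expressing the mouse receptor (G418 selection), transiently transfected with a CRE/β-galactosidase reporter. Forskolin (10^-4 M) served as the control. After lysis, ONPG was added at 37° and OD405 was read. Signals were normalized to protein content and forskolin; EC50 came from a nonlinear least-squares fit, duplicate or more independent experiments in quadruplicate.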

[1] = target: Melanocortin receptor 3 (Mus musculus) (UniProt P33033); test: Relative percent of stimulatory activity for mouse Melanocortin-3 receptor at 100 uM
In short: (§2)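 HEK-293 cells stably expressing mouse melanocortin receptors (G418-selected) were transiently transfected with a CRE/β-galactosidase reporter. 48 h after transfection, cells were stimulated for 6 h with peptide (10^-4 to 10^-12 M) or forskolin (10^-4 M) in DMEM with 0.1 mg/mL BSA and 0.1 mM IBMX. Lysates were incubated with ONPG at 37° and read at OD405. Signals were normalized to relative protein (OD595) and to forskolin response. EC50 came from nonlinear least-squares fits of duplicate experiments in quadruplet or more.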

[2] = target: Melanocyte-stimulating hormone receptor (Mus musculus, UniProt Q01727); test: Effective concentration for mouse Melanocortin-1 receptor
Melanocortin receptor 4 = Melanocortin receptor 4 (Mus musculus, UniProt P56450); test: Effective concentration for mouse Melanocortin-4 receptor; in short: as §1
Melanocortin receptor 5 = Melanocortin receptor 5 (Mus musculus, UniProt P41149); test: Effective concentration for mouse Melanocortin-5 receptor
[3] = target: Melanocortin receptor 3 (Mus musculus) (UniProt P33033); test: Partial agonist activity towards mouse Melanocortin-3 receptor; format: functional; in short: as §2
Mus musculus = organism: Mus musculus; test: Relative effective concentration for Melanocortin-3 and Melanocortin-4 receptors

Chain of Melanocortin receptor 4 (P56450 whole entry): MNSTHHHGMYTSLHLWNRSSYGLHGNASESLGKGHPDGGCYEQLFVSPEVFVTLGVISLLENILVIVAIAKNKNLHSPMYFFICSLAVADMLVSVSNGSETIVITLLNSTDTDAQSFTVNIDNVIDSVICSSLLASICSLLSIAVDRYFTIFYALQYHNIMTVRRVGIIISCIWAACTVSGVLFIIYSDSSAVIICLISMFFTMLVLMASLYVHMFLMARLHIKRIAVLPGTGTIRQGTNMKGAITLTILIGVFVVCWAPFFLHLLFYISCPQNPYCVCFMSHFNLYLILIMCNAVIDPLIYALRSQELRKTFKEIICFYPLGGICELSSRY
Chain of Melanocortin receptor 3 (P33033 whole entry): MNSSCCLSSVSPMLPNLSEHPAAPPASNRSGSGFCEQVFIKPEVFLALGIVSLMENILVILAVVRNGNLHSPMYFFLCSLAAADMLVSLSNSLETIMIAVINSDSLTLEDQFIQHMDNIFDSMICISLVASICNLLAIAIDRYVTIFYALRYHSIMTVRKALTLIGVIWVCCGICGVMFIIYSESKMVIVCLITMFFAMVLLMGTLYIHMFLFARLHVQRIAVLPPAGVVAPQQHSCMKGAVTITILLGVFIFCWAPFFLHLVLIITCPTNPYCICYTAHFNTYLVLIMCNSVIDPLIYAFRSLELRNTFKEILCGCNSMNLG
Chain of Melanocortin receptor 5 (P41149 whole entry): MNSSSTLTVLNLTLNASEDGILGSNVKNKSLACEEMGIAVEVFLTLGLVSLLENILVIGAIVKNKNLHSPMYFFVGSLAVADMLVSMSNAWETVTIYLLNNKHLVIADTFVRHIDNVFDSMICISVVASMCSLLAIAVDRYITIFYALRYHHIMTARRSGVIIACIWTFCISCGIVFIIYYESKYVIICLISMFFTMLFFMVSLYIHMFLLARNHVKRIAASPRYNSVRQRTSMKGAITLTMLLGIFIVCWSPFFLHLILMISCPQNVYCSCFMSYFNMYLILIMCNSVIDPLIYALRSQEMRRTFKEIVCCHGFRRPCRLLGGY
Chain of Melanocyte-stimulating hormone receptor (Q01727 whole entry): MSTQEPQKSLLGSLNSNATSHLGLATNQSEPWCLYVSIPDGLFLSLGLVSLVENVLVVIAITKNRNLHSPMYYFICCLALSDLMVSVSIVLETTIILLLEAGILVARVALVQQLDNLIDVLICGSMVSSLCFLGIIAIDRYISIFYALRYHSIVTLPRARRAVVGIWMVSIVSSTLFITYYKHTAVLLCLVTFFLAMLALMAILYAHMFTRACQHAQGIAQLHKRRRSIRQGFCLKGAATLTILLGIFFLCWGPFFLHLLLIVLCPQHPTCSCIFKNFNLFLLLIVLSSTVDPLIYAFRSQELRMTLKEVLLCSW
Chain of Melanocortin receptor 3 (Mus musculus) (P33033 whole entry): as the sequence (P33033 whole entry) above

C[C@@H]1NC(=O)[C@H](CC(N)=O)NC(=O)[C@H](Cc2c[nH]c3ccccc23)NC(=O)[C@H](CCCN=C(N)N)NC(=O)[C@@H](Cc2ccccc2)NC(=O)[C@H](Cc2c[nH]cn2)NC(=O)[C@@H](NC(=O)[C@@H](N)Cc2ccc(O)cc2)CC(=O)N([C@@H](Cc2ccc(O)cc2)C(N)=O)[C@@](C)(C(=O)O)NC(=O)[C@H](Cc2ccccc2)NC1=O showed an EC50 (Melanocortin receptor 3) of 0.97 nM.

C[C@@H]1NC(=O)[C@H](CC(N)=O)NC(=O)[C@H](Cc2c[nH]c3ccccc23)NC(=O)[C@H](CCCN=C(N)N)NC(=O)[C@H](C)NC(=O)[C@H](Cc2c[nH]cn2)NC(=O)[C@@H](NC(=O)[C@@H](N)Cc2ccc(O)cc2)CC(=O)N([C@@H](Cc2ccc(O)cc2)C(N)=O)[C@@](C)(C(=O)O)NC(=O)[C@H](Cc2ccccc2)NC1=O gave an SA [1] of 60%.

In the case of C[C@@H]1NC(=O)[C@H](CC(N)=O)NC(=O)[C@H](Cc2c[nH]c3ccccc23)NC(=O)[C@H](CCCN=C(N)N)NC(=O)[C@@H](Cc2ccccc2)NC(=O)C2(CCc3ccccc3C2)NC(=O)[C@@H](NC(=O)[C@@H](N)Cc2ccc(O)cc2)CC(=O)NC[C@@H](C(=O)N[C@@H](Cc2ccc(O)cc2)C(N)=O)NC(=O)[C@H](Cc2ccccc2)NC1=O (mixture of isomers), the EC50 [2] is reported as 690 nM, the EC50 (Melanocortin receptor 4) is reported as 115 nM and the EC50 (Melanocortin receptor 5) is reported as 440 nM.

With C[C@@H]1NC(=O)[C@H](CC(N)=O)NC(=O)[C@H](Cc2c[nH]c3ccccc23)NC(=O)[C@H](CCCN=C(N)N)NC(=O)[C@@H](Cc2ccccc2)NC(=O)[C@H](Cc2ccccc2)NC(=O)[C@@H](NC(=O)[C@@H](N)Cc2ccc(O)cc2)CC(=O)N([C@@H](Cc2ccc(O)cc2)C(N)=O)[C@@](C)(C(=O)O)NC(=O)[C@H](Cc2ccccc2)NC1=O the pA2 [3] was 7.2.

In the case of C[C@@H]1NC(=O)[C@H](CC(N)=O)NC(=O)[C@H](Cc2c[nH]c3ccccc23)NC(=O)[C@H](CCCN=C(N)N)NC(=O)[C@@H](Cc2cccc3ccccc23)NC(=O)[C@H](Cc2c[nH]cn2)NC(=O)[C@@H](NC(=O)[C@@H](N)Cc2ccc(O)cc2)CC(=O)N([C@@H](Cc2ccc(O)cc2)C(N)=O)[C@@](C)(C(=O)O)NC(=O)[C@H](Cc2ccccc2)NC1=O, the Selectivity ratio (Mus musculus) is reported as 560 and the EC50 (Melanocortin receptor 3) is reported as 320 nM.

In the case of C[C@@H]1NC(=O)[C@H](CC(N)=O)NC(=O)[C@H](Cc2c[nH]c3ccccc23)NC(=O)[C@H](CCCCN)NC(=O)[C@@H](Cc2ccccc2)NC(=O)[C@H](Cc2c[nH]cn2)NC(=O)[C@@H](NC(=O)[C@@H](N)Cc2ccc(O)cc2)CC(=O)N([C@@H](Cc2ccc(O)cc2)C(N)=O)[C@@](C)(C(=O)O)NC(=O)[C@H](Cc2ccccc2)NC1=O, the EC50 (Melanocortin receptor 3) is reported as 30800 nM.

Compound C[C@@H]1NC(=O)[C@H](CC(N)=O)NC(=O)[C@H](Cc2c[nH]c3ccccc23)NC(=O)[C@H](CCCN=C(N)N)NC(=O)[C@@H](Cc2ccccc2)NC(=O)[C@H](C)NC(=O)[C@@H](NC(=O)[C@@H](N)Cc2ccc(O)cc2)CC(=O)N([C@@H](Cc2ccc(O)cc2)C(N)=O)[C@@](C)(C(=O)O)NC(=O)[C@H](Cc2ccccc2)NC1=O has a Selectivity ratio (Mus musculus) of 80 and an EC50 (Melanocortin receptor 3) of 29 nM.

C[C@@H]1NC(=O)[C@H](CC(N)=O)NC(=O)[C@H](C)NC(=O)[C@H](CCCN=C(N)N)NC(=O)[C@@H](Cc2ccccc2)NC(=O)[C@H](Cc2c[nH]cn2)NC(=O)[C@@H](NC(=O)[C@@H](N)Cc2ccc(O)cc2)CC(=O)N([C@@H](Cc2ccc(O)cc2)C(N)=O)[C@@](C)(C(=O)O)NC(=O)[C@H](Cc2ccccc2)NC1=O was tested, and the Selectivity ratio (Mus musculus) was 19 and the EC50 (Melanocortin receptor 3) was 13500 nM.

C[C@@H]1NC(=O)[C@H](CC(N)=O)NC(=O)[C@H](Cc2c[nH]c3ccccc23)NC(=O)[C@@H]2CCCN2C(=O)[C@@H](Cc2ccccc2)NC(=O)[C@H](Cc2c[nH]cn2)NC(=O)[C@@H](NC(=O)[C@@H](N)Cc2ccc(O)cc2)CC(=O)N([C@@H](Cc2ccc(O)cc2)C(N)=O)[C@@](C)(C(=O)O)NC(=O)[C@H](Cc2ccccc2)NC1=O showed an EC50 (Melanocortin receptor 3) of 17300 nM.

Work on C[C@@H]1NC(=O)[C@H](CC(N)=O)NC(=O)[C@H](Cc2c[nH]c3ccccc23)NC(=O)[C@H](CCCN=C(N)N)NC(=O)[C@@H](Cc2ccc(-c3ccccc3)cc2)NC(=O)[C@H](Cc2c[nH]cn2)NC(=O)[C@@H](NC(=O)[C@@H](N)Cc2ccc(O)cc2)CC(=O)N([C@@H](Cc2ccc(O)cc2)C(N)=O)[C@@](C)(C(=O)O)NC(=O)[C@H](Cc2ccccc2)NC1=O yielded a Selectivity ratio (Mus musculus) of 58 and an EC50 (Melanocortin receptor 3) of 33 nM.

In the case of C[C@@H]1NC(=O)[C@H](CC(N)=O)NC(=O)[C@@H]2CCCN2C(=O)[C@H](CCCNC(=N)N)NC(=O)[C@@H](Cc2ccccc2)NC(=O)[C@H](Cc2c[nH]cn2)NC(=O)[C@@H](NC(=O)[C@@H](N)Cc2ccc(O)cc2)CC(=O)NC[C@@H](C(=O)N[C@@H](Cc2ccc(O)cc2)C(N)=O)NC(=O)[C@H](Cc2ccccc2)NC1=O, the EC50 [2] is reported as 1000 nM, the EC50 (Melanocortin receptor 4) is reported as 7200 nM and the EC50 (Melanocortin receptor 5) is reported as 700 nM.

C[C@@H]1NC(=O)[C@H](CC(N)=O)NC(=O)[C@H](Cc2c[nH]c3ccccc23)NC(=O)[C@H](CCCCN)NC(=O)[C@@H](Cc2ccccc2)NC(=O)[C@H](Cc2c[nH]cn2)NC(=O)[C@@H](NC(=O)[C@@H](N)Cc2ccc(O)cc2)CC(=O)NC[C@@H](C(=O)N[C@@H](Cc2ccc(O)cc2)C(N)=O)NC(=O)[C@H](Cc2ccccc2)NC1=O was tested, and the EC50 [2] was 680 nM, the EC50 (Melanocortin receptor 4) was 8600 nM and the EC50 (Melanocortin receptor 5) was 800 nM.

For C[C@@H]1NC(=O)[C@H](CC(N)=O)NC(=O)[C@@H]2Cc3ccccc3CN2C(=O)[C@H](CCCN=C(N)N)NC(=O)[C@@H](Cc2ccccc2)NC(=O)[C@H](Cc2c[nH]cn2)NC(=O)[C@@H](NC(=O)[C@@H](N)Cc2ccc(O)cc2)CC(=O)N([C@@H](Cc2ccc(O)cc2)C(N)=O)[C@@](C)(C(=O)O)NC(=O)[C@H](Cc2ccccc2)NC1=O, the Selectivity ratio (Mus musculus) was 13 and the EC50 (Melanocortin receptor 3) was 3400 nM.

Work on C[C@@H]1NC(=O)[C@H](CC(N)=O)NC(=O)[C@H](Cc2ccccc2)NC(=O)[C@H](Cc2ccccc2)NC(=O)[C@H](CCCNC(=N)N)NC(=O)[C@@H](NC(=O)[C@@H](N)Cc2ccc(O)cc2)CSSC[C@@H](C(=O)N[C@@H](Cc2ccc(O)cc2)C(N)=O)NC(=O)[C@H](Cc2ccccc2)NC1=O (H-YCRFFNAFCY-NH2; disulfide 2-9) yielded an EC50 (Melanocortin receptor 3) greater than 100000 nM and an EC50 (Melanocortin receptor 5) greater than 100000 nM.

C[C@@H]1NC(=O)[C@H](CC(N)=O)NC(=O)[C@H](Cc2c[nH]c3ccccc23)NC(=O)[C@H](CCCN=C(N)N)NC(=O)[C@@H](Cc2ccccc2)NC(=O)[C@H](Cc2c[nH]cn2)NC(=O)[C@@H](NC(=O)[C@@H](N)Cc2ccc(O)cc2)CC(=O)N([C@@H](Cc2ccc(O)cc2)C(N)=O)[C@@](C)(C(=O)O)NC(=O)[C@@H](Cc2ccccc2)NC1=O was tested, and the Selectivity ratio (Mus musculus) was 21 and the EC50 (Melanocortin receptor 3) was 14 nM.

For C[C@@H]1NC(=O)[C@H](CC(N)=O)NC(=O)[C@H](C)NC(=O)[C@H](CCCNC(=N)N)NC(=O)[C@@H](Cc2ccccc2)NC(=O)[C@H](Cc2c[nH]cn2)NC(=O)[C@@H](NC(=O)[C@@H](N)Cc2ccc(O)cc2)CC(=O)NC[C@@H](C(=O)N[C@@H](Cc2ccc(O)cc2)C(N)=O)NC(=O)[C@H](Cc2ccccc2)NC1=O, the EC50 [2] was 350 nM, the EC50 (Melanocortin receptor 4) was 710 nM and the EC50 (Melanocortin receptor 5) was 50.1 nM.

For C[C@@H]1NC(=O)[C@H](CC(N)=O)NC(=O)[C@H](Cc2c[nH]c3ccccc23)NC(=O)[C@H](CCCN=C(N)N)NC(=O)[C@@H]2CCCN2C(=O)[C@H](Cc2c[nH]cn2)NC(=O)[C@@H](NC(=O)[C@@H](N)Cc2ccc(O)cc2)CC(=O)N([C@@H](Cc2ccc(O)cc2)C(N)=O)[C@@](C)(C(=O)O)NC(=O)[C@H](Cc2ccccc2)NC1=O, the EC50 (Melanocortin receptor 3) was 13200 nM.

With C[C@@H]1NC(=O)[C@H](CC(N)=O)NC(=O)[C@@H](Cc2ccc3ccccc3c2)NC(=O)[C@H](CCCN=C(N)N)NC(=O)[C@@H](Cc2ccccc2)NC(=O)[C@H](Cc2c[nH]cn2)NC(=O)[C@@H](NC(=O)[C@@H](N)Cc2ccc(O)cc2)CC(=O)N([C@@H](Cc2ccc(O)cc2)C(N)=O)[C@@](C)(C(=O)O)NC(=O)[C@H](Cc2ccccc2)NC1=O the Selectivity ratio (Mus musculus) was 10 and the EC50 (Melanocortin receptor 3) was 6.5 nM.

C[C@@H]1NC(=O)[C@H](CC(N)=O)NC(=O)[C@H](Cc2c[nH]c3ccccc23)NC(=O)[C@H](C)NC(=O)[C@@H](Cc2ccccc2)NC(=O)[C@H](Cc2c[nH]cn2)NC(=O)[C@@H](NC(=O)[C@@H](N)Cc2ccc(O)cc2)CC(=O)N([C@@H](Cc2ccc(O)cc2)C(N)=O)[C@@](C)(C(=O)O)NC(=O)[C@H](Cc2ccccc2)NC1=O showed a Selectivity ratio (Mus musculus) of 730 and an EC50 (Melanocortin receptor 3) of 23800 nM.

Work on C[C@@H]1NC(=O)[C@H](CC(N)=O)NC(=O)[C@H](Cc2ccc3ccccc3c2)NC(=O)[C@H](CCCN=C(N)N)NC(=O)[C@@H](Cc2ccccc2)NC(=O)[C@H](Cc2c[nH]cn2)NC(=O)[C@@H](NC(=O)[C@@H](N)Cc2ccc(O)cc2)CC(=O)N([C@@H](Cc2ccc(O)cc2)C(N)=O)[C@@](C)(C(=O)O)NC(=O)[C@H](Cc2ccccc2)NC1=O yielded a Selectivity ratio (Mus musculus) of 21 and an EC50 (Melanocortin receptor 3) of 5.56 nM.

For C[C@@H]1NC(=O)[C@H](CC(N)=O)NC(=O)[C@@H]2CCCN2C(=O)[C@H](CCCN=C(N)N)NC(=O)[C@@H](Cc2ccccc2)NC(=O)[C@H](Cc2c[nH]cn2)NC(=O)[C@@H](NC(=O)[C@@H](N)Cc2ccc(O)cc2)CC(=O)N([C@@H](Cc2ccc(O)cc2)C(N)=O)[C@@](C)(C(=O)O)NC(=O)[C@H](Cc2ccccc2)NC1=O, the EC50 (Melanocortin receptor 3) was 39200 nM.

Work on C[C@@H]1NC(=O)[C@H](CC(N)=O)NC(=O)[C@H](Cc2ccc(-c3ccccc3)cc2)NC(=O)[C@H](CCCN=C(N)N)NC(=O)[C@@H](Cc2ccccc2)NC(=O)[C@H](Cc2c[nH]cn2)NC(=O)[C@@H](NC(=O)[C@@H](N)Cc2ccc(O)cc2)CC(=O)N([C@@H](Cc2ccc(O)cc2)C(N)=O)[C@@](C)(C(=O)O)NC(=O)[C@H](Cc2ccccc2)NC1=O yielded a Selectivity ratio (Mus musculus) of 11 and an EC50 (Melanocortin receptor 3) of 450 nM.
